Assay results published in ChEMBL document CHEMBL1641414, “Synthesis and pharmacological evaluation of 4-(3,4-dichlorophenyl)-N-methyl-1,2,3,4-tetrahydronaphthalenyl amines as triple reuptake inhibitors” (Bioorg Med Chem, 2011).

Key:
[1] = target: Cytochrome P450 2C19 (Homo sapiens, UniProt P33261); assay: Inhibition of CYP2C19; format: ADME
[2] = Half life in mouse liver microsome; format: ADME; conditions: liver microsomes
Method in brief: (§1)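 Microsomal stability and CYP inhibition were run by a contract laboratory under its standard protocols. Stability was measured in human and mouse liver microsomes and reported as t1/2 in min. Midazolam was the reference substrate for CYP3A4.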

[3] = Half life in human liver microsome; format: ADME; conditions: liver microsomes; method in brief: as §1
[4] = target: Cytochrome P450 3A4 (Homo sapiens, UniProt P08684); assay: Inhibition of CYP3A4; format: ADME; method in brief: as §1
[5] = target: Sodium-dependent dopamine transporter (Homo sapiens, UniProt Q01959); assay: Inhibition of [3H]dopamine reuptake at human DAT expressed in CHOK1 cells by scintillation counting; format: cell-based, CHO-K1
[6] = target: Cytochrome P450 2D6 (Homo sapiens, UniProt P10635); assay: Inhibition of CYP2D6; format: ADME; method in brief: as §1
[7] = target: Cytochrome P450 2C9 (Homo sapiens, UniProt P11712); assay: Inhibition of CYP2C9; format: ADME; method in brief: as §1
[8] = target: Sodium-dependent noradrenaline transporter (Homo sapiens, UniProt P23975); assay: Inhibition of [3H]norepinephrine reuptake at human NET expressed in MDCK cells by scintillation counting; format: cell-based
[9] = Ratio of drug level in whole brain to plasma of mouse at 30 mg/kg, po after 120 mins; format: ADME, organism-based; set-up: dose 30 mg/kg, route oral; conditions: read-out: BPR
Method in brief: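 Male mice were dosed orally once with the HCl salt at 3, 10 and 30 mg/kg, with a 120 min pretreatment before the 5 min tail suspension test. There were 10–12 mice per group. Afterwards, whole brain (ng/g) and plasma (ng/mL) samples were taken from the tested animals to give the brain-to-plasma ratio.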

[10] = target: Voltage-gated inwardly rectifying potassium channel KCNH2 (Homo sapiens, UniProt Q12809); assay: Inhibition of human ERG
[11] = Drug level in mouse whole brain at 3 mg/kg, po after 120 mins; format: ADME, organism-based; set-up: dose 3 mg/kg, route oral; conditions: in vivo, 2 h
Method in brief: (§2)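 Male mice given the HCl salt orally at 3, 10 or 30 mg/kg. Plasma and whole brain were sampled from the tail suspension test animals after the 120 min pretreatment. Levels reported as ng/mL for plasma and ng/g for brain.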

[12] = test system: Mus musculus; assay: Antidepressant activity in po dosed mouse assessed as decrease in immobility after 120 mins by tail suspension test; format: functional, organism-based
Method in brief: (§3)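 Male mice (10–12 per group) dosed orally once, 120 min pretreatment, then suspended by the tail. Immobility recorded automatically for 5 min, scored blind, compared with a vehicle group. One-way ANOVA with post-hoc comparisons, p <0.05 taken as significant.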

[13] = Plasma protein binding in mouse at 3 to 30 mg/kg, po after 120 mins; format: ADME, organism-based; set-up: dose 3-30 mg/kg, route oral; conditions: read-out: PPB
[14] = Drug level in mouse whole brain at 10 mg/kg, po after 120 mins; format: ADME, organism-based; set-up: dose 10 mg/kg, route oral; conditions: in vivo, 2 h; method in brief: as §2
[15] = Drug level in mouse plasma at 10 mg/kg, po after 120 mins; format: ADME, organism-based; set-up: dose 10 mg/kg, route oral; conditions: read-out: Drug uptake; method in brief: as §2
[16] = test system: Mus musculus; assay: Antidepressant activity in mouse assessed as decrease in immobility at 30 mg/kg, po after 120 mins by tail suspension test; format: functional; conditions: 2 h; method in brief: as §3
[17] = test system: Brain; assay: fCmax in mouse brain at 3 to 30 mg/kg, po after 120 mins; format: ADME, organism-based; set-up: dose 3-30 mg/kg, route oral; conditions: in vivo, 2 h
Method in brief: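 Brain free level estimated from measured brain concentration in the tail suspension test animals, corrected by mouse plasma protein binding.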

[18] = Drug level in mouse plasma at 30 mg/kg, po after 120 mins; format: ADME, organism-based; set-up: dose 30 mg/kg, route oral; conditions: read-out: Drug uptake; method in brief: as §2
[19] = test system: Mus musculus; assay: Antidepressant activity in mouse assessed as decrease in immobility at 10 mg/kg, po after 120 mins by tail suspension test; format: functional; conditions: 2 h; method in brief: as §3
[20] = test system: Mus musculus; assay: Antidepressant activity in mouse assessed as decrease in immobility at 100 mg/kg, po after 120 mins by tail suspension test; format: functional; conditions: 2 h; method in brief: as §3
[21] = test system: Mus musculus; assay: Neurotoxicity in mouse assessed as effect on locomotor activity at 3 to 30 mg/kg, po; format: toxicity, organism-based; set-up: dose 3-30 mg/kg, route oral; conditions: in vivo
Method in brief: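 Mice pretreated orally with vehicle or compound, returned to the home cage, then placed individually in locomotor cages with infrared photocell beams. Horizontal and vertical activity monitored in 5 min intervals for up to 60 min; the first 5 min were assessed at 10 and 30 mg/kg. One-way ANOVA, p <0.05.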

[22] = Drug level in mouse plasma at 3 mg/kg, po after 120 mins; format: ADME, organism-based; set-up: dose 3 mg/kg, route oral; conditions: read-out: Drug uptake; method in brief: as §2
[23] = Drug level in mouse whole brain at 30 mg/kg, po after 120 mins; format: ADME, organism-based; set-up: dose 30 mg/kg, route oral; conditions: in vivo, 2 h; method in brief: as §2

Cytochrome P450 2C19, sequence (P33261 whole entry): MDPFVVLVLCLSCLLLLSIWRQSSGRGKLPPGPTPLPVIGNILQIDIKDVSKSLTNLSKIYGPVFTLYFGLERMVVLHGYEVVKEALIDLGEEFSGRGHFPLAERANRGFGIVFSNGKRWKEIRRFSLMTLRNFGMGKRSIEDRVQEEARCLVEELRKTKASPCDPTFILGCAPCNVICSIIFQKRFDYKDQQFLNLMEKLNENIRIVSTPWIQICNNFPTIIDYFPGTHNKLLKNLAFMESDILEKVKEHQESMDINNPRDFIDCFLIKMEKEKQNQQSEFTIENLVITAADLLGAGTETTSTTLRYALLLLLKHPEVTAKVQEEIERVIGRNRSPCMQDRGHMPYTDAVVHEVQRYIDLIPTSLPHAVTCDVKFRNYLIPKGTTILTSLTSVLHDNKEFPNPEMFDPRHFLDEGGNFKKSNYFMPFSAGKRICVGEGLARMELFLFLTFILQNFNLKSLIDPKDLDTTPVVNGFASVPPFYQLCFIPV
Sodium-dependent noradrenaline transporter, sequence (P23975 whole entry): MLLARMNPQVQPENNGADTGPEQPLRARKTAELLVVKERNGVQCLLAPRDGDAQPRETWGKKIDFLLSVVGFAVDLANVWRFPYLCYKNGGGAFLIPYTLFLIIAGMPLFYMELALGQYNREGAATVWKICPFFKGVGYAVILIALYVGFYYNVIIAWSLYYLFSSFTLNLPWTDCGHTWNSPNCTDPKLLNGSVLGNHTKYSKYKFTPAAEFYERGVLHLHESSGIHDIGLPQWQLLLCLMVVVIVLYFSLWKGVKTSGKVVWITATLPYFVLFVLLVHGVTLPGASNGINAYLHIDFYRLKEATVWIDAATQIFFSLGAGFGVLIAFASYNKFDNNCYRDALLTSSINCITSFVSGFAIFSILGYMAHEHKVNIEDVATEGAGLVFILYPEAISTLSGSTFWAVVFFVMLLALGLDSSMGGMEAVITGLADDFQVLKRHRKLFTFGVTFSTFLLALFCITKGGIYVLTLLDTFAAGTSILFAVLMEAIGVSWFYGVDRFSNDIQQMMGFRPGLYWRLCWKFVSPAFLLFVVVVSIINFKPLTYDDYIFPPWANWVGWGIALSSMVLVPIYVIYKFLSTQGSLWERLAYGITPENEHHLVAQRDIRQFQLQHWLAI
Cytochrome P450 3A4, sequence (P08684 whole entry): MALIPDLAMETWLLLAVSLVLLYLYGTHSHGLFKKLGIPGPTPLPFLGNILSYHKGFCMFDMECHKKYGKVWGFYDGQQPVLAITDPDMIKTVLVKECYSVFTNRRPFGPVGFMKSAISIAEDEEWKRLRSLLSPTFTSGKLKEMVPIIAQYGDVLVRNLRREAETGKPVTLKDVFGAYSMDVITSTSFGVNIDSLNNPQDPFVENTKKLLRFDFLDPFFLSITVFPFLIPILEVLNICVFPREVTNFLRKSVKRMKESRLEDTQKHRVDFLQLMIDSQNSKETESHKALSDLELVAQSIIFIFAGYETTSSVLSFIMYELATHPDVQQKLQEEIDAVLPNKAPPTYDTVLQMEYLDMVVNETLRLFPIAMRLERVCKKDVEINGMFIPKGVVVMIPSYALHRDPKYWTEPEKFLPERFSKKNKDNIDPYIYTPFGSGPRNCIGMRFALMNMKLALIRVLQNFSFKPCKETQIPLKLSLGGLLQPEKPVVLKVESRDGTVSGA
Voltage-gated inwardly rectifying potassium channel KCNH2, sequence (Q12809 whole entry): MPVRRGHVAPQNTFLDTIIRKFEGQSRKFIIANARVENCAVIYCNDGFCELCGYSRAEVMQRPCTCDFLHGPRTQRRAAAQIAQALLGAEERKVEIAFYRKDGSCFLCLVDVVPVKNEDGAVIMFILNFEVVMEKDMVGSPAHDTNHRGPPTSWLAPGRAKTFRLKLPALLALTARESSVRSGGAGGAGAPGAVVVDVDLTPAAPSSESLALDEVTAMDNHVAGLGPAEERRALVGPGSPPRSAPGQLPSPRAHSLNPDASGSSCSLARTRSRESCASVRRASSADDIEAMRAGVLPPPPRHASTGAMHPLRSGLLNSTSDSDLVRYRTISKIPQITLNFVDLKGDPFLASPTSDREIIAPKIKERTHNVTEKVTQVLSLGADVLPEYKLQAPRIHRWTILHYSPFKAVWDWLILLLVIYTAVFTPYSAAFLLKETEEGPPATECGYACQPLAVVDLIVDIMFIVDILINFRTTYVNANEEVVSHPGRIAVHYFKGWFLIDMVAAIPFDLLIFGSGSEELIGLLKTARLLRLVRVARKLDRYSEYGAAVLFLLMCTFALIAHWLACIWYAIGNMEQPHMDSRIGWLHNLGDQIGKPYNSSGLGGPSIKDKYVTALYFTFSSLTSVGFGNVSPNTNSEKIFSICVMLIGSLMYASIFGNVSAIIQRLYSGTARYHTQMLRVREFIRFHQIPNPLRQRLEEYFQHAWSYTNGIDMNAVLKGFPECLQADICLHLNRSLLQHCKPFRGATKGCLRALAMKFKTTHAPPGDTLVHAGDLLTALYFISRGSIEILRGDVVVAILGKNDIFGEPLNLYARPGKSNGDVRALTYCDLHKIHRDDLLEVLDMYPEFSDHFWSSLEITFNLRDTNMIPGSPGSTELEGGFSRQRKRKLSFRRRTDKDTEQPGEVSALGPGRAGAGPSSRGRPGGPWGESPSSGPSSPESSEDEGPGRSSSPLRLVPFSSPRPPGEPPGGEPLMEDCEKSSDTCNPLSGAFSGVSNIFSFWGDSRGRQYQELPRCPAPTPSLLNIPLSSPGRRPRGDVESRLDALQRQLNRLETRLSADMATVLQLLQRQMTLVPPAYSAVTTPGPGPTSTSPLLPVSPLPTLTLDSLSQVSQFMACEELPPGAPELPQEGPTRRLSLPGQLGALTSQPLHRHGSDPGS
Cytochrome P450 2D6, sequence (P10635 whole entry): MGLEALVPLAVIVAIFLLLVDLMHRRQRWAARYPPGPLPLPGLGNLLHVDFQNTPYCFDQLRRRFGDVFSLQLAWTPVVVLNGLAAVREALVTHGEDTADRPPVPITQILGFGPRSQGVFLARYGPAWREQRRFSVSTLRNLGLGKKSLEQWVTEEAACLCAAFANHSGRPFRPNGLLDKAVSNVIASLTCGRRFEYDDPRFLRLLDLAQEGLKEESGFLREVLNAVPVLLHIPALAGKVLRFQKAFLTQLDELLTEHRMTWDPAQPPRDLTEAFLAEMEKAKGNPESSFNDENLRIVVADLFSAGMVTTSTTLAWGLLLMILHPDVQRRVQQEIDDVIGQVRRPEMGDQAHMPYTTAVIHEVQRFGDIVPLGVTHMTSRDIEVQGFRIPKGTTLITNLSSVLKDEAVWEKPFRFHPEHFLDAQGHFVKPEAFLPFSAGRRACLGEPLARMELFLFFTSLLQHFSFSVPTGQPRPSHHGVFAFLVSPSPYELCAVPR
Sodium-dependent dopamine transporter, sequence (Q01959 whole entry): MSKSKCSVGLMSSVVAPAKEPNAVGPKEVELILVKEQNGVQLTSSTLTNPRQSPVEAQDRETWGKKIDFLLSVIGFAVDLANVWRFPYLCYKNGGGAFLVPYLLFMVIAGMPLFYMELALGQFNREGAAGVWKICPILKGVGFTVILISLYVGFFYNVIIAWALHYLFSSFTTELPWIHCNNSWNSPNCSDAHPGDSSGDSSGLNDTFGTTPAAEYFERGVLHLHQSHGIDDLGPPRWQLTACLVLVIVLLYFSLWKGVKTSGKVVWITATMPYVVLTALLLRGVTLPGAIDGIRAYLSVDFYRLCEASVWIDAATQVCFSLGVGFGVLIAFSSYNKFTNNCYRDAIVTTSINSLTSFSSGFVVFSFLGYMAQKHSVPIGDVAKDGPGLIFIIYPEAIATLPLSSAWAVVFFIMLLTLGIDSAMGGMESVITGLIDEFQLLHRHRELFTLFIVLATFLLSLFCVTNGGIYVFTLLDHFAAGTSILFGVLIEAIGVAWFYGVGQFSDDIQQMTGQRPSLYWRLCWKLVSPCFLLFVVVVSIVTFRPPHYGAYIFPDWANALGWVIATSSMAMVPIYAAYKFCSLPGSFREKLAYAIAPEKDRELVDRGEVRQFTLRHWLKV
Cytochrome P450 2C9, sequence (P11712 whole entry): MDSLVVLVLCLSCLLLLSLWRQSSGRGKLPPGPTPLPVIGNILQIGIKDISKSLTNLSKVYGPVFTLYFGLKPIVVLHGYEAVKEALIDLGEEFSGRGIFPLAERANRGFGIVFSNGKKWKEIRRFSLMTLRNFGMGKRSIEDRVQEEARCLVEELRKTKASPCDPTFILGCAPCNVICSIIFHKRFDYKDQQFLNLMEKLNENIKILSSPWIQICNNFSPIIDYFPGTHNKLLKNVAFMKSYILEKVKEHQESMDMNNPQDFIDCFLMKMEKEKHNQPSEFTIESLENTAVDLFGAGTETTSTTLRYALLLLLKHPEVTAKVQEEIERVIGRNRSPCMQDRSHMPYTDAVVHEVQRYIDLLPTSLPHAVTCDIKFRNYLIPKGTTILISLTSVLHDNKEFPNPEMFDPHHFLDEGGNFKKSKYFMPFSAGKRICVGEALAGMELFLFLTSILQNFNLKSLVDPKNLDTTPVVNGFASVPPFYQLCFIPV

SMILES	IC50 [1] [nM]	half-life [2] [h]	half-life [3] [h]	IC50 [4] [nM]	IC50 [5] [nM]	IC50 [6] [nM]	IC50 [7] [nM]	IC50 [8] [nM]	other results
CNC[C@@H]1Cc2ccccc2[C@@H](c2ccc(Cl)c(Cl)c2)C1	2170	1.55	> 5	> 25000	103	917	> 25000	126	–
CNCCCN1c2ccccc2CCc2ccccc21 [DESIPRAMINE]	–	–	–	–	–	–	–	–	Kp at 2 h [9]: 40
NCC[C@H]1Cc2ccccc2[C@@H](c2ccc(Cl)c(Cl)c2)C1	1640	> 5	> 5	> 25000	50	13800	> 25000	–	IC50 [10]: 1510 nM
N[C@@H]1Cc2ccccc2[C@H](c2ccc(Cl)c(Cl)c2)C1	–	–	–	–	894	–	–	855	–
CN[C@H]1CCc2ccccc2[C@@H]1c1ccc(Cl)c(Cl)c1	–	1.68	1.77	–	91	8	> 10000	766	–
CN[C@H]1Cc2ccccc2[C@H](c2ccc(Cl)c(Cl)c2)C1	> 25000	> 5	> 5	> 25000	–	67	> 25000	–	–
CN[C@H]1Cc2ccccc2[C@@H](c2ccc(Cl)c(Cl)c2)C1	10100	> 5	> 5	17100	–	2780	> 25000	–	IC50 [10]: 1600 nM; Drug uptake [11]: 2830 ng; inhibition [12]: Dose-dependent effect; fraction unbound at 2 h [13]: 0.01; Drug uptake [14]: 6021 ng; concentration at 2 h [15]: 164 ng/mL; inhibition in vivo at 30 mg/kg [16]: 50%; fCmax [17]: 440 nM; concentration at 2 h [18]: 344 ng/mL; inhibition in vivo at 10 mg/kg [19]: 21%; inhibition in vivo at 100 mg/kg [20]: 30%; Activity [21]: Non-toxic; concentration at 2 h [22]: 96 ng/mL; Drug uptake [23]: 13571 ng
CN(C)[C@@H]1Cc2ccccc2[C@@H](c2ccc(Cl)c(Cl)c2)C1	–	–	–	–	176	–	–	174	–
N[C@H]1Cc2ccccc2[C@@H](c2ccc(Cl)c(Cl)c2)C1	–	–	–	–	175	–	–	174	–
CN(C)[C@H]1Cc2ccccc2[C@@H](c2ccc(Cl)c(Cl)c2)C1	–	–	–	–	319	–	–	98	–
CN[C@@H]1Cc2ccccc2[C@@H](c2ccc(Cl)c(Cl)c2)C1	5260	2	> 5	> 25000	62	1160	> 25000	–	IC50 [10]: 2320 nM
CN[C@@H]1Cc2ccccc2[C@H](c2ccc(Cl)c(Cl)c2)C1	> 25000	> 5	> 5	> 25000	281	20	> 25000	–	IC50 [10]: 5270 nM
N[C@@H]1Cc2ccccc2[C@@H](c2ccc(Cl)c(Cl)c2)C1	–	–	–	–	408	–	–	731	–
CN[C@@H]1CCc2ccccc2[C@H]1c1ccc(Cl)c(Cl)c1	–	0.333	1.58	–	212	57	> 10000	1640	–
CN(C)C[C@@H]1Cc2ccccc2[C@H](c2ccc(Cl)c(Cl)c2)C1 (racemic)	–	–	–	–	332	–	–	565	–
CN(C)[C@@H]1Cc2ccccc2[C@H](c2ccc(Cl)c(Cl)c2)C1	–	–	–	–	273	–	–	164	–
CNC[C@H]1Cc2ccccc2[C@@H](c2ccc(Cl)c(Cl)c2)C1	–	–	–	–	484	–	–	372	–
CN[C@H]1CC[C@@H](c2ccc(Cl)c(Cl)c2)c2ccccc21 [SERTRALINE]	310	–	> 2	–	–	1400	> 10000	–	–
CN(C)C[C@H]1Cc2ccccc2[C@H](c2ccc(Cl)c(Cl)c2)C1 (mixture of isomers)	–	–	–	–	339	–	–	309	–
CNC[C@H]1Cc2ccccc2[C@H](c2ccc(Cl)c(Cl)c2)C1	7690	> 5	> 5	20100	–	41	> 25000	–	IC50 [10]: 1610 nM
CN[C@@H]1CCc2ccccc2[C@@H]1c1ccc(Cl)c(Cl)c1	–	0.917	0.917	–	559	33	7600	112	–
CN[C@H]1CCc2ccccc2[C@H]1c1ccc(Cl)c(Cl)c1	–	0.1	0.917	–	1620	495	> 10000	7260	–
NCC[C@@H]1Cc2ccccc2[C@H](c2ccc(Cl)c(Cl)c2)C1	3760	> 5	> 5	> 25000	32	265	> 25000	–	IC50 [10]: 13100 nM
CNC[C@@H]1Cc2ccccc2[C@H](c2ccc(Cl)c(Cl)c2)C1	6020	> 5	> 5	> 25000	111	154	> 25000	210	IC50 [10]: 2000 nM
